GPR7 antag: GPR7 receptor antagonists, primary screen, cell-based, fluorescence, single concentration | Neuropeptides B/W receptor type 1 (Homo sapiens), P48145 | GPR7-expressing cells, fluorescence antagonist assay | inhibition, % at 4.4 µM | hit rate 1.1% among 290,000; in the data active means inhibition above about 16%, passing the limit was not always enough;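 further: cells stimulated with the agonist NPW; 0% = agonist with vehicle and 100% = vehicle without agonist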
OX1R antag-1: antagonists of human orexin 1 receptor (OX1R). Orexin/Hypocretin receptor type 1 (Homo sapiens), O43613. OX1R-expressing cells, FRET antagonist read-out. inhibition, % at 6.6 µM. hit rate 1.8% among 330,000. AID 485270, 2010; in the data active means inhibition mostly above about 38%, no sharp cut-off; inactive means mostly below about 40%;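 further: 0% = agonist challenge alone and 100% = reference antagonist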
Target sequence (O43613 whole entry, looked up): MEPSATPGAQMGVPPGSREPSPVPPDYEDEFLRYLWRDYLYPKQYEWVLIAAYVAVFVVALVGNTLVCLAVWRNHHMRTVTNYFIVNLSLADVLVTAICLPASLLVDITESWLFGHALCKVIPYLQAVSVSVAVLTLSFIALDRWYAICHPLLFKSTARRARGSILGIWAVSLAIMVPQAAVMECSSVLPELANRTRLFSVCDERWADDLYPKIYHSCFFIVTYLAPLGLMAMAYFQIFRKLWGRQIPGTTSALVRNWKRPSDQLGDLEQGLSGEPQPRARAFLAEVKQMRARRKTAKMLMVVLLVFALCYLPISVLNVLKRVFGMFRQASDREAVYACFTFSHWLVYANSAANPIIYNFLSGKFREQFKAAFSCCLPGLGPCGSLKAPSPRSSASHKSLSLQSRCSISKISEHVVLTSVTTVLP
TAAR1 ag: human TAAR1 agonists, primary screen, Fluo-8 calcium fluorescence, CHO RD-HGA16 cells. AID 624467, 2012. vehicle wells 0%, saturating PEA agonist 100%. activation, % at 3 µM. hit rate 0.99% among 360,000. Trace amine-associated receptor 1 (Homo sapiens), Q96RJ0;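 active means activation above the mean activation of all test compounds in the run plus 3 SD, cut at about 38% in these data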
Target sequence (Q96RJ0 whole entry, looked up): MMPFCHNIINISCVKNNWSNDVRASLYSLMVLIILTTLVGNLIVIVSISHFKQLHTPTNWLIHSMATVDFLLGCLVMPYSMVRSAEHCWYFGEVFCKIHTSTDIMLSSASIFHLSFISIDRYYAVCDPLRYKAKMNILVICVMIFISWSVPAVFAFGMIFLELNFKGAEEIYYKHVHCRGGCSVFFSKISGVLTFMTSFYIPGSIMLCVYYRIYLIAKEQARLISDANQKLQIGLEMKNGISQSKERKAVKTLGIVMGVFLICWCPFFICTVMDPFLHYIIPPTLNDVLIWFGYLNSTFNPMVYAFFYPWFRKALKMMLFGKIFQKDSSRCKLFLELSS
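Signal – calcium-sensitive Fluo-8 signal, excitation 470-495, emission 515-575 nm · System – RD-HGA16 (CHO) cells co-expressing Gα16 and hTAAR1 · Incubation – 17-24 h seeding, 75 min 37 °C dye, 30 min RT · Compound dosing – 3 µM single concentration · Repeats – no replicates (n 1)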
CHO parental Ca: ATP-evoked calcium signal inhibitors, parental CHO, primary screen, counter-screen for OX1R antagonist project, cell-based, fluorescence, Fluo-8 calcium dye. parental CHO-K1, ATP-induced calcium, Fluo-8 fluorescence. inhibition, % at 5.6 µM. hit rate 0.63% among 330,000;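 active means inhibition above that plate's mean sample inhibition plus 3 SD, cut at about 26% in these data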;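 further: 0% = ATP-challenged DMSO wells and 100% = DMSO wells without ATP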
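Test system: parental CHO cells; detection: calcium-sensitive Fluo-8 fluorescence; evaluation: percent inhibition of calcium signal; also added: ATP as calcium-mobilizing challenge; repeats: one well per compound; control set: ATP-challenged DMSO wells low, unchallenged DMSO wells high; compound: single nominal dose of 5.6 µM per compound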
TAAR1 antagonist: human TAAR1 antagonists, primary screen, Fluo-8 calcium fluorescence, CHO RD-HGA16 cells; antagonist; inhibition, % at 3 µM; hit rate 1.5% among 360,000; AID 624466, 2012;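 active means inhibition above a per-plate cutoff, the mean inhibition of test compounds on that plate plus 3 SD, cut at about 49% in these data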;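 further: 0% = DMSO plus EC80 beta-PEA response and 100% = DMSO alone without agonist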
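Test system: RD-HGA16 CHO cells with stable hTAAR1 and Gα16 / Probe or stimulus: EC80 β-phenethylamine stimulus / Times: seeding 17-24 h prior, 75-min 37 °C, 30-min RT dye loading / Detection: Fluo-8 calcium-sensitive fluorescence / Read-out basis: % inhibition scaled between DMSO and EC80 PEA controls / Repeats: singlicate, one well per test compound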
OX1R antag-2: OX1R (HCRTR1) antagonists, primary screen, fluorescence, CHO/OX1R cells, Fluo-8 calcium, orexin A. AID 434989, 2010. inhibition, % at 5 µM. hit rate 0.43% among 330,000. Fluo-8 calcium fluorescence. Orexin/Hypocretin receptor type 1 (Homo sapiens), O43613;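 active means inhibition above its plate's threshold, mean inhibition of all tested compounds on the plate plus 3 SD, cut at about 37% in these data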;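 further: 0% = orexin A challenge wells and 100% = SB-334867-A antagonist wells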
nonsel antag count: nonselective antagonists in TAAR1 counter-screen cells, counter-screen for hTAAR1 antagonist project, cell-based, fluorescence, calcium; inhibition, % at 3 µM; counterscreen cell line, antagonist mode; hit rate 77% among 2,400; shares compounds with TAAR1 antagonist; in the data active means inhibition above about 22%;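 further: CHO-Ga16 host cells stimulated with ATP at an EC80 level; 0% = agonist EC80 plus vehicle and 100% = vehicle without agonist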
TAAR1 antag conf: human TAAR1 antagonists, retest of hits, confirmation, cell-based, fluorescence. inhibition, % at 3 µM. TAAR1-expressing cells, fluorescence antagonist read-out. hit rate 40% among 2,400. shares compounds with TAAR1 antagonist; in the data active means inhibition above about 49%;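 further: CHO-Ga16 host cells challenged with agonist PEA near its EC80; 0% = agonist at EC80 plus vehicle and 100% = vehicle with no agonist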
Ga16 nonsel ag: calcium activation in Ga16-expressing cells, counter-screen for TAAR1 antagonist project, cell-based, fluorescence; activation, % at 3 µM; hit rate 18% among 2,400; AID 651953, 2012; shares compounds with TAAR1 antagonist; agonist counterscreen; in the data active means activation above about 12%;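 further: 0% = vehicle wells and 100% = saturating stimulus response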
TAAR1 ag counter: TAAR1 activation by candidate antagonists – cell-based, fluorescence, counter-screen for TAAR1 antagonist project; shares compounds with TAAR1 antagonist; hTAAR1 cell line, agonist mode; activation, % at 3 µM; hit rate 2% among 2,400; in the data active means activation above about 37%;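 further: CHO cells stably expressing TAAR1 with calcium dye readout; 0% = DMSO vehicle and 100% = full agonist response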
The depositor's hits bear a star; . = no result given. Compounds with a hit are over-represented: about 4.5% of the library has one in this group of screens.

SMILES	GPR7 antag	OX1R antag-1	TAAR1 ag	CHO parental Ca	TAAR1 antagonist	OX1R antag-2	nonsel antag count	TAAR1 antag conf	Ga16 nonsel ag	TAAR1 ag counter
C=CCN=C1NC(c2ccccc2C(F)(F)F)C(C(=O)OC)=C(C)N1Cc1cccc(C(F)(F)F)c1 (stereo not drawn)	.	.	1.5	.	-8.1	.	.	.	.	.
Cc1sc2ncnc(N3CCC(C(=O)NNC(=O)COc4cccc(C(F)(F)F)c4)CC3)c2c1C	.	22.8	17.4	-7.2	63.6*	-25.3	28.3*	41.0	10.8	27.6
NC(=O)C1CCN(C(=O)c2cc(-c3ccc(Cl)cc3)nc3ccccc23)CC1	.	9.0	7.2	-14.5	54.1*	-22.8	22.6*	37.8	7.1	1.2
CC[C@@H](C)[C@@H](C(=O)N1CCN(C(=O)OC(C)(C)C)CC1)n1cc(CCCCNC(=O)OC(C)(C)C)nn1	-23.7	32.4	25.2	-14.7	68.9*	-13.1	42.1*	61.1*	12.8*	13.0
COc1ccc(OC)c(NC(=O)Cc2csc(NC(=O)Nc3ccccc3OC)n2)c1	.	18.8	22.9	2.9	65.4*	-6.3	39.3*	54.3*	10.9	11.8
O=C1C2C(c3ccccc3)(C(=O)N1c1ccc(Cl)cc1)C2(c1ccccc1)c1ccccc1 (stereo not drawn)	-5.8	20.8	2.7	-20.1	62.5*	-43.1	16.0	35.4	4.0	13.0
O=C(Nc1ccccc1SC(=O)c1ccccc1)c1ccccc1	.	.	16.1	.	14.8	.	.	.	.	.
C=C(C)CSc1nnc(CCCCCNC(=O)OC(C)(C)C)o1	-9.1	7.9	21.9	7.7	-27.5	-10.6	.	.	.	.
Cc1cc(/C=C2\SC(N)=NC2=O)c(C)n1-c1ccc(F)cc1	4.8	15.9	4.1	-3.0	4.6	-10.3	.	.	.	.
CC1=C(C(=O)N(C(C)C)C(C)C)CC(CC(=O)NCc2cccs2)C(=O)N1Cc1ccccc1 (stereo not drawn)	.	.	2.5	.	-6.7	.	.	.	.	.
NC(=O)C1CCN(C(=O)c2ccc3c(=O)n(Cc4ccco4)c(SCc4ccc([N+](=O)[O-])cc4)nc3c2)CC1	6.2	9.7	2.7	-19.9	49.3*	-27.8	30.8*	41.2	5.2	7.0
COc1ccccc1N(C)S(=O)(=O)c1ccc(C(=O)Nc2cc(OC)c(OC)c(OC)c2)cc1	.	.	14.0	.	56.9*	.	22.6*	33.9	10.1	7.0
COc1cc(/C=C2\SC(=S)N(CCC(=O)Nc3cccc(O)c3)C2=O)cc(OC)c1OC	-18.3	6.7	13.6	-10.7	88.0*	-8.8	35.8*	58.3*	10.7	10.7
COCCNC(=O)c1cc(-c2ccc(Cl)c(Cl)c2)on1	-4.4	-0.2	0.6	3.7	4.1	-21.2	.	.	.	.
CCn1cc(C(=O)NC(C)CCc2ccccc2)c(=O)c2cc(S(=O)(=O)N(C)C)ccc21 (stereo not drawn)	-6.0	1.5	2.9	-17.0	-7.2	-33.8	.	.	.	.
O=C(NCCO)c1ccc(-c2nnc(Nc3ccc(O)cc3)c3ccccc23)cc1	-6.5	0.6	2.7	-8.0	-6.5	-0.5	.	.	.	.
CCOC(=O)Cn1cc(/C=C(\C#N)C(=O)N2CCOCC2)c2ccccc21	-8.9	6.8	0.7	-1.6	-9.1	-4.8	.	.	.	.
OC1(c2cccc(C(F)(F)F)c2)CCN(c2ccc(-c3ccccc3)nn2)CC1	-11.6	14.6	9.6	-4.7	74.6*	-12.6	19.1	39.2	3.9	-1.1
CC(NC(=O)COC(=O)c1ccc(N(C)C)cc1)c1ccccc1 (stereo not drawn)	-8.7	24.3	3.7	-15.8	-2.9	-31.5	.	.	.	.
CC(OC(=O)COc1ccc(Nc2ccccc2)cc1)C(=O)N(C)c1ccccc1 (stereo not drawn)	.	38.3	5.2	-4.3	73.0*	-13.3	30.3*	43.4	8.3	2.4
CCCCN1CC(COc2ccc(OC)cc2)OCCS1(=O)=O (stereo not drawn)	.	.	-1.5	.	-0.3	.	.	.	.	.
CCOC(=O)c1cnc2c(OC)cccc2c1Nc1ccc2c(c1)OCCO2	-7.6	44.0	2.6	-19.8	-22.3	-32.7	.	.	.	.
Nc1ccc(NC(=O)CCN2CCOCC2)cc1	-5.1	.	-0.1	.	-3.5	.	.	.	.	.
CCN(CC(=O)NCc1ccc(Cl)cc1)S(=O)(=O)c1ccc(F)cc1	9.3	14.0	-2.5	-8.3	-10.2	-26.6	.	.	.	.
CCOC(=O)CCP(=O)(O)C(C)(O)c1ccccc1 (stereo not drawn)	-2.6	11.9	6.3	-2.3	106.5*	-5.8	-1.1	-2.4	6.6	7.2
SMILES	GPR7 antag	OX1R antag-1	TAAR1 ag	CHO parental Ca	TAAR1 antagonist	OX1R antag-2	nonsel antag count	TAAR1 antag conf	Ga16 nonsel ag	TAAR1 ag counter
COC(=O)c1cc(NC(=O)c2cc(C(C)(C)C)nn2Cc2ccc(F)cc2)ccc1N1CCOCC1	-17.9	3.6	3.0	-25.9	63.4*	-5.7	31.1*	46.1	3.8	0.5
Cc1ccc(C)c(OCCC(=O)OCC(=O)N2CCN(S(=O)(=O)c3ccc(Cl)cc3)CC2)c1	.	8.8	-1.4	-4.5	10.8	-8.3	.	.	.	.
CC(C)(C)c1cc(C(=O)N/N=C/c2ccc(-c3ccccc3[N+](=O)[O-])o2)n[nH]1	-7.5	41.9	4.9	-5.2	63.2*	-3.1	26.9*	53.5*	6.8	2.6
CN(Cc1ccccc1)c1nc2c(c(=O)n(C)c(=O)n2C)n1CCCc1ccccc1	0.1	5.9	8.9	-9.2	49.4*	-19.2	27.4*	52.0*	17.3*	39.5*
COc1cccc(-c2nc(N3CCCCC3C)c3ccccc3n2)c1O (stereo not drawn)	-32.3	22.2	4.2	5.6	-22.4	-24.7	.	.	.	.
Cc1nn(CCc2nn[nH]n2)c2nc(-c3ccc(C4CCCCC4)cc3)cc(C(F)(F)F)c12	5.3	11.3	7.8	54.8*	79.7*	32.6	89.3*	68.5*	5.5	2.8
CC[C@H]1OC(=O)C[C@@H](O)[C@H](C)[C@@H](O[C@@H]2O[C@H](C)C[C@H](N(C)C)[C@H]2O)[C@@H](CC=O)C[C@@H](C)C(=O)C=C[C@]2(C)O[C@H]2[C@@H]1C	.	0.9	.	-2.5	.	-29.9	.	.	.	.
CCO[C@@H]1OC(C(=O)N2CCN(Cc3ccc4c(c3)OCO4)CC2)=C[C@H](C2CCCCC2)[C@H]1CCCO	16.3	29.4	14.7	-19.8	66.9*	-12.2	29.1*	44.8	8.6	7.0
O=C1N[C@@H](c2ccccc2)COC(=O)[C@@H](Cc2ccc(F)cc2)CC/C=C/C[C@H]1CC(=O)N(CCO)Cc1ccccc1	.	6.9	19.0	-13.2	70.9*	-15.2	31.5*	55.8*	13.8*	21.4
